“And” between values parts separate entries of the source, which are not always exact repeats. Identical values can stand only once. Counter-ions that a name gives are not always drawn. The source made the active and inactive calls. The rule behind the calls is not given here.
Experiments:
[1] = target: T1, DNA-3-methyladenine glycosylase (Homo sapiens, UniProt P29372); assay: Inhibition of human purified MPG pre-incubated with compound for 10 mins followed by addition of 1,N6 ethenoadenine containing 32P-labeled duplex oligonucleotide substrates by gel-based excision activity assay
Method in brief: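 Purified hMPG (2.3 nM) pre-incubated 10 min at room temperature with a range of compound concentrations. Then 7 nM εA ³²P-duplex substrate, 10 min at 37°C, in HEPES pH 7.9 buffer with 150 mM NaCl. Heat stop, APE1 cleavage of AP sites. Products resolved on 7 M urea/20% PAGE and bands quantified; IC50 from the concentration series.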

[2] = Binding affinity to ethenoadenine containing 5'-TCGAGGATCCTGAGCTCGAGTCGACGXTCGCGAATTCTGCGGATCCAAGC-3' duplex oligonucleotide DNA (unknown origin) at 15 uM by SPR assay
Method in brief: (§1)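 Biotinylated 50-mer oligonucleotide, undamaged or εA-containing, immobilized on streptavidin-coated C1 chip (Biacore T100). Compound injected at 15 µM in 10 mM HEPES-KOH pH 7.6, 90 mM KCl, 0.05% surfactant P20 at 7°C; background-subtracted RU recorded over repeated 60 s injections.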

[3] = Binding affinity to 5'-TCGAGGATCCTGAGCTCGAGTCGACGXTCGCGAATTCTGCGGATCCAAGC-3' duplex oligonucleotide DNA (unknown origin) at 15 uM by SPR assay; method in brief: as §1
[4] = target: T1, DNA-3-methyladenine glycosylase; assay: Inhibition of human purified MPG binding to immobilized ethenoadenine containing 5'-TCGAGGATCCTGAGCTCGAGTCGACGXTCGCGAATTCTGCGGATCCAAGC-3' duplex oligonucleotide at 5 to 40 uM by SPR assay
Method in brief: (§2)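 εA-containing 50-mer biotinylated and immobilised on a streptavidin C1 chip. 30 nM hMPG pre-mixed with compound (0, 5, 10, 20, 40 µM) and injected twice for 60 s each. Buffer: 10 mM HEPES-KOH pH 7.6, 90 mM KCl, 0.05% P20, 7°C. Inhibition taken as percent decrease in background-subtracted RU versus DMSO.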

[5] = target: T1, DNA-3-methyladenine glycosylase; assay: Inhibition of human purified MPG binding to immobilized ethenoadenine containing 5'-TCGAGGATCCTGAGCTCGAGTCGACGXTCGCGAATTCTGCGGATCCAAGC-3' duplex oligonucleotide at 40 uM by SPR assay; method in brief: as §2
[6] = target: DNA repair nuclease/redox regulator APEX1 (Homo sapiens) (UniProt P27695); assay: Inhibition of APE1 (unknown origin) pre-incubated with compound for 10 mins followed by addition of […] at 20 to 40 uM by gel-based excision activity assay
[7] = target: N-glycosylase/DNA lyase (Homo sapiens) (UniProt O15527); assay: Inhibition of OGG1 (unknown origin) pre-incubated with compound for 10 mins followed by addition of […] containing 32P-labeled duplex oligonucleotide substrates at 20 to 40 uM by gel-based excision activity assay
Method in brief: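 Purified OGG1 pre-incubated with compound (0, 20, 40 µM) 10 min at room temperature. Products resolved on denaturing 20% polyacrylamide/7M urea gels; band intensities quantified.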

[8] = target: T1, DNA-3-methyladenine glycosylase; assay: Inhibition of human purified MPG pre-incubated with compound for 10 mins followed by addition of 1,N6 ethenoadenine containing 32P-labeled duplex oligonucleotide substrates at 20 uM by gel-based excision activity assay
Method in brief: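 Purified hMPG (2.3 nM) pre-incubated 10 min at room temperature with 20 µM compound. Then 7 nM εA ³²P-duplex added, 10 min at 37°C, in 25 mM HEPES pH 7.9, 150 mM NaCl, BSA, DTT, 10% glycerol. Stopped 65°C, AP sites cut with 15 nM APE1/5 mM MgCl₂. Denaturing 20% PAGE, band densitometry.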

[9] = target: T1, DNA-3-methyladenine glycosylase; assay: Inhibition of MPG in human A549 cell extracts at 50 to 300 uM using 1,N6 ethenoadenine containing 32P-labeled duplex oligonucleotide substrates by gel-based excision activity assay
Method in brief: (§3)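 Whole-cell extract (5 µg; A549 or HeLa, made with M-PER) pre-incubated with compound at 0, 50, 100, 200 and 300 µM for 10 min at room temperature. Then 3 nM εA ³²P-duplex substrate added; buffer and workup as for purified enzyme. Product bands on denaturing urea gel quantified as percent product formation, normalised to untreated samples.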

[10] = target: T1, DNA-3-methyladenine glycosylase; assay: Inhibition of MPG in human HeLa cell extracts at 50 to 300 uM using 1,N6 ethenoadenine containing 32P-labeled duplex oligonucleotide substrates by gel-based excision activity assay; method in brief: as §3
[11] = target: T1, DNA-3-methyladenine glycosylase; assay: Inhibition of MPG in human A549 cells assessed as reduction in DNA repair at 200 and 300 uM using ethenoadenine-containing M13mp18 plasmids by plasmid based in-cell repair assay
Method in brief: (§4)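 Lesion plasmid built in vitro: M13mp18 with εA at the EcoRI site; cells in DMEM/10% FBS, compound at 0, 200 or 300 µM. Plasmid transfected into cells, then recovered after harvest. EcoRI digest tests the lesion site and SacI the internal control site. Repair scored by plaque formation.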

[12] = target: N-glycosylase/DNA lyase (Homo sapiens) (UniProt O15527); assay: Inhibition of OGG1 in human A549 cells assessed as reduction in DNA repair at 200 and 300 uM using 8-oxodG-containing M13mp18 plasmids by plasmid based in-cell repair assay
Method in brief: (§5)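 A549 or HeLa cells (DMEM, 10% FBS) treated with compound (0, 200, 300 µM) and transfected with in vitro–built 8-oxo-dG-containing M13mp18 plasmid (lesion at EcoRI site). Plasmids recovered, digested with EcoRI (lesion site) and SacI (internal control), and used for plaque formation to calculate repair.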

[13] = target: T1, DNA-3-methyladenine glycosylase; assay: Inhibition of MPG in human HeLa cells assessed as reduction in DNA repair at 200 and 300 uM using ethenoadenine-containing M13mp18 plasmids by plasmid based in-cell repair assay; method in brief: as §4
[14] = target: N-glycosylase/DNA lyase (Homo sapiens) (UniProt O15527); assay: Inhibition of OGG1 in human HeLa cells assessed as reduction in DNA repair at 200 and 300 uM using 8-oxodG-containing M13mp18 plasmids by plasmid based in-cell repair assay; method in brief: as §5
[15] = target: T1, DNA-3-methyladenine glycosylase; assay: Inhibition of MPG in human HeLa cells assessed as reduction in DNA repair at 300 uM using ethenoadenine-containing M13mp18 plasmids by plasmid based in-cell repair assay; method in brief: as §4
[16] = target: T1, DNA-3-methyladenine glycosylase; assay: Inhibition of MPG in human A549 cells assessed as reduction in DNA repair at 300 uM using ethenoadenine-containing M13mp18 plasmids by plasmid based in-cell repair assay; method in brief: as §4
A549 = assay: Toxicity against human A549 cells assessed as reduction in cell viability at 0.2 to 1.4 mM after 72 hrs by MTT assay; type: cell-based; conditions: a549, 72 h, 1400 µM
Method in brief: (§6)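 A549 or HeLa cells seeded at 2000 per well, treated next day for 72 h in triplicate with compound (0–2 mM). Then MTT 0.5 mg/mL for 4 h at 37°C, DMSO solubilization. Absorbance read at 570 nm minus 650 nm background; percent survival relative to untreated wells.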

HeLa = assay: Toxicity against human HeLa cells assessed as reduction in cell viability at 0.2 to 1.4 mM after 72 hrs by MTT assay; type: cell-based; conditions: 1400 µM; method in brief: as §6

T1 sequence (P29372 whole entry): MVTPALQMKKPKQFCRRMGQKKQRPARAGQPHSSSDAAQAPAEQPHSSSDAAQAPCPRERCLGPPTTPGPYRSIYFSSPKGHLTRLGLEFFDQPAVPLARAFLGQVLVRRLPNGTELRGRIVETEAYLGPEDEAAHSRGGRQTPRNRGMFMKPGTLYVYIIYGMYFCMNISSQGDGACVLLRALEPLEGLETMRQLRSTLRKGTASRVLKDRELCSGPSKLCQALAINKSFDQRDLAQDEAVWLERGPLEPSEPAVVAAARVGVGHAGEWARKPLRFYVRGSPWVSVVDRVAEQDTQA
N-glycosylase/DNA lyase (Homo sapiens), sequence (O15527 whole entry): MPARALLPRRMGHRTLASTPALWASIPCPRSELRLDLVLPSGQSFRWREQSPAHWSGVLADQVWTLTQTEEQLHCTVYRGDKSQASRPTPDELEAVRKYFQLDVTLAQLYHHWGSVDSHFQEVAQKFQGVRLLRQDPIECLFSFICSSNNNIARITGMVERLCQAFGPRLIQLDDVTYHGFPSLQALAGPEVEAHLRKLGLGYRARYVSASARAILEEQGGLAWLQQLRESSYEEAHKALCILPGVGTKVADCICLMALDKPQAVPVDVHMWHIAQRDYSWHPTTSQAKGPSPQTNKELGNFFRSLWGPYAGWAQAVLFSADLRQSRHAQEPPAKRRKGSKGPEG
DNA repair nuclease/redox regulator APEX1 (Homo sapiens), sequence (P27695 whole entry): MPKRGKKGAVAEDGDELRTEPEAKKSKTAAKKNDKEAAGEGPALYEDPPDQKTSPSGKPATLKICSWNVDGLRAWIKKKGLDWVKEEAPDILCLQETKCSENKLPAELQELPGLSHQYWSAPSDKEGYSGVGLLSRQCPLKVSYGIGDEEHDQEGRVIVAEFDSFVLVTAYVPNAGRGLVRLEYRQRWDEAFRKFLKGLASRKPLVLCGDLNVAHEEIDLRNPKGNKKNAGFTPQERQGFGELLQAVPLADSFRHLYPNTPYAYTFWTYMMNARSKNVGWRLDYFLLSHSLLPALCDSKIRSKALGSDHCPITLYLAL

O=C(O)C1=CC(=C(c2ccc(O)c(C(=O)O)c2)c2ccc(O)c(C(=O)O)c2)C=CC1=O [AURINTRICARBOXYLIC ACID]
IC50 [1]: 200 nM

O.O=c1c(O)c(-c2ccc(O)cc2O)oc2cc(O)cc(O)c12
IC50 [1]: 2600 nM | Activity [2]: inactive | Activity [3]: inactive | IC50 [4]: 12000 nM | inhibition [5]: Active | inhibition [6]: inactive | inhibition [7]: inactive | inhibition [8]: 81% | inhibition [9]: Dose-dependent effect | inhibition [10]: Dose-dependent effect | inhibition [11]: Dose-dependent effect | inhibition [12]: inactive | inhibition [13]: Dose-dependent effect | inhibition [14]: inactive | inhibition [15]: 50% | inhibition [16]: 50% | Activity (A549): Non-toxic | Activity (HeLa): Non-toxic

O=c1c(O)c(-c2ccc(O)c(O)c2)oc2cc(O)cc(O)c12
inhibition [8]: 38% and 44% | inhibition [9]: inactive | inhibition [10]: inactive

O=C/C=C/c1ccccc1
inhibition [8]: 0%

O=C1c2c(O)ccc(O)c2C(=O)c2c(NCCNCCO)ccc(NCCNCCO)c21 [MITOXANTRONE HYDROCHLORIDE]
IC50 [1]: 2500 nM | Activity [2]: Active

O=c1c(O)c(-c2cc(O)c(O)c(O)c2)oc2cc(O)cc(O)c12
inhibition [8]: 36%

O=c1c(O)c(-c2ccc(O)cc2)oc2cc(O)cc(O)c12
inhibition [8]: 25%

Cc1cc2c(C(C)C)c(O)c(O)c(C=O)c2c(O)c1-c1c(C)cc2c(C(C)C)c(O)c(O)c(C=O)c2c1O [GOSSYPOL]
IC50 [1]: 3000 nM | Activity [2]: Active

O=C(O)/C=C/c1ccc(O)c(O)c1
inhibition [8]: 0%

Reference: ChEMBL document CHEMBL3397015, “Naturally occurring polyphenol, morin hydrate, inhibits enzymatic activity of N-methylpurine DNA glycosylase, a DNA repair enzyme with various roles in human disease” (Bioorg Med Chem, 2015)
